Among the data in ChEMBL document CHEMBL4513216, “Probing the Open Global Health Chemical Diversity Library for Multistage-Active Starting Points for Next-Generation Antimalarials” (ACS Infect Dis, 2020) are cytotoxicity values, retold here.

Structures are written as SMILES.

This series in a line: Toxicity liver stage against HepG2, at 10uM. The series is classed as cell-based. On the set-up: test concentration 10 uM, cell line HepG2-A16-CD81EGFP. To be noted: human, HepG2-A16-CD81EGFP cells; read-out: INHIBITION
Put shortly:
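Uninfected HepG2-A16-CD81EGFP cells, 3 × 10^3 per well, 1536-well, plated on prespotted compound at 10 μM final, parasite-free screening media added to match infected plates; puromycin 10 μM positive, DMSO 0.5% negative; run in parallel with 48 h PbLuc assay at 37 °C, 5% CO2; viability by CellTiter-Glo luminescence, normalized to controls.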
In the case of `COc1ccc(-n2cc3[nH][nH]c(=O)n3c2=O)cc1`, the cytotoxicity at 10 µM was determined as 10.3%. As to `COc1c(C2CCCN2Cc2nnc(C3CC3)o2)c(C)nn1C` (stereo unspecified), the cytotoxicity at 10 µM is -9.29%. The value for `Cc1nc(NC(=O)OC(C)(C)C)sc1C(N)=O` was -14.4%; that for `CCN1CC2(CCC1=O)CCN(Cc1cc(F)ccc1Cl)CC2` was 6.58%; that for `O=C(c1cccc(S(=O)(=O)NCCCc2ncc[nH]2)c1)N1CCOCC1` was -11.4%. As for `c1ccn2c(C3CCCN3Cc3nc(C4CC4)no3)nnc2c1` (stereo unspecified), the figure is -2.59%; as for `O=S(=O)(c1ccccc1)N1CCC2(CCCN2Cc2ccc(Cl)cc2)C1` (stereo unspecified), -66.3%; as for `COc1cccc(CN(C)Cc2ccccc2C#N)c1OC`, -5.92%. As for `Cc1nn(C)c(C)c1CC(=O)N1CCC(Nc2cccnn2)CC1`, the figure is -8.8%; as for `O=C(Cn1ncc2c(c1=O)CCCC2)Nc1cccc2[nH]ccc12`, 3.16%. `O=C(c1cnccn1)N1CCN2C[C@H](OCc3ccccc3F)C[C@H]2C1`: the cytotoxicity at 10 µM is -2.16%. Consider `CCc1nc(CC(=O)N2CCn3c(nnc3C(C)C)C2)cs1`, for which the cytotoxicity at 10 µM is -6.72%. Regarding `CN1CC(c2ccccc2)CC12CCN(C(=O)c1ccc(Cl)cn1)CC2` (stereo unspecified), the cytotoxicity at 10 µM came out at 3.62%. With `CC(C)(CNC(=O)C1CCCCN1S(C)(=O)=O)N1CCOCC1` (stereo unspecified), the cytotoxicity at 10 µM is -7.15%. Consider `Cc1cc(C)n(-c2ccc(N3CCC(O)CC3)nc2)n1`, for which the cytotoxicity at 10 µM is -5.08%. `O=C(CC1CCCC1)NCCn1nc2ccccn2c1=O`: the cytotoxicity at 10 µM is 9.97%.

As to `CCC1(CC)Cc2ccccc2-c2nc(NCCCO)[nH]c(=O)c21`, the cytotoxicity at 10 µM was determined as 10.2%. For `COc1cc(N2C[C@H]3OCC[C@H]3[C@H](C(=O)NC3CC3)C2)ncn1`, the cytotoxicity at 10 µM is -8.83%. Turning to `CCCS(=O)(=O)N1C[C@H](N(C)Cc2ccco2)[C@@H]2OCCC[C@@H]21`, the cytotoxicity at 10 µM is -78.4%. The value for `COc1cc(CNC(=O)Nc2nncs2)ccc1O` was -6.29%. As to `O=C(CSC1CCc2ccccc2NC1=O)NCc1cccs1` (stereo unspecified), the cytotoxicity at 10 µM was -2%. Turning to `NCCC1CN(Cc2cnc3c(-c4ccccc4)cnn3c2)CCO1` (stereo unspecified), the cytotoxicity at 10 µM was -3.92%. With `Cc1ccc(C(=O)Cc2c(Cl)nc3n(C)c(=O)n(C)c(=O)n23)cc1`, the cytotoxicity at 10 µM was -3.96%. As to `O=C1CCCN1Cc1ncn2c1CN(C(=O)NC1CCCC1)CCC2`, the cytotoxicity at 10 µM is -147%. Regarding `O=C(CCC(=O)N1CCCC1c1cccs1)N1CCc2sccc2C1` (stereo unspecified), the cytotoxicity at 10 µM was -8.45%. On to `CC(C)Cc1noc(CN2CCOC(Cn3cncn3)C2)n1` (stereo unspecified), for which the cytotoxicity at 10 µM was -2.58%. As for `Cc1ccc(NC(=O)Cc2cnc3n(C)c(=O)[nH]c(=O)n23)cc1`, the cytotoxicity at 10 µM stood at 8.24%. Regarding `Cn1cc(CN2C[C@@H]3OCCN(CC4CCCC4)[C@@H]3C2)cn1`, the cytotoxicity at 10 µM was -163%.

Take `Cc1nn(C)c(Cl)c1C1CCCN1C(=O)c1cc[nH]n1` (stereo unspecified): the cytotoxicity at 10 µM is -5.55%. For the compound `COC(=O)CC1CCN(C(=O)c2ccc(C)cc2)CC1`, the cytotoxicity at 10 µM worked out at 4.99%. As for `COc1cccc(CN2CCC3(CCN(C(=O)C4CC=CC4)CC3)C2)c1`, the figure is -0.602%. `COC(=O)CCC(=O)N1CCc2[nH]nc(-c3ccc4c(c3)OCO4)c2C1`: the cytotoxicity at 10 µM was -8.28%. Turning to `CN(Cc1nnc(-c2ccco2)o1)C(C(N)=O)c1cccc(F)c1` (stereo unspecified), the cytotoxicity at 10 µM is 16.7%. As to `O=C(NC1CC1)c1cc(NC(=O)N2CCOCC2)ccc1Cl`, the cytotoxicity at 10 µM was -4.15%. Consider `COc1ccc(F)cc1CN1CCCC1Cn1nc(C)nc1C` (stereo unspecified), for which the cytotoxicity at 10 µM is -2.41%.

Consider `CCCOc1c(Cl)cc(C(=O)N2CCOC23CCN(C)CC3)cc1Cl`, for which the cytotoxicity at 10 µM worked out at 8.17%. For the compound `CC1CCN(S(=O)(=O)c2cccn(CC(=O)NC3CCCC3)c2=O)CC1`, the cytotoxicity at 10 µM was -14.6%. In the case of `CCC1CN(CCNS(C)(=O)=O)c2ccccc2O1` (stereo unspecified), the cytotoxicity at 10 µM was -2.67%. Turning to `O=C1CC(N2CCN(c3ccc(O)cc3)CC2)C(=O)N1Cc1cccs1` (stereo unspecified), the cytotoxicity at 10 µM is 5.77%.

Consider `Cc1cc2cc(CNC(=O)c3cnn4c3OCCC4)ccc2[nH]1`, for which the cytotoxicity at 10 µM was 6.59%.

`CC(C(=O)NCc1ccnc(N2CCCCCC2)c1)n1cccn1` (stereo unspecified): the cytotoxicity at 10 µM is -15.8%. Consider `CN(C)Cc1cccc(C(=O)N2CCCC(n3cncn3)C2)c1` (stereo unspecified), for which the cytotoxicity at 10 µM was -5.87%. The value for `CN(C)C(C(=O)N1CC(Oc2ccccc2F)C1)c1ccc(F)cc1` (stereo unspecified) was 1.28%; that for `c1cnc2c(c1)cc([C@@H]1CCCO1)n2CCN1CCCCC1` was -25.9%; that for `CCn1ncnc1C(C)NC(=O)C1CCN(C(=O)COC)CC1` (stereo unspecified) was 2.82%.

On to `CS(=O)(=O)c1ccc(NCc2ccccc2)cn1`, for which the cytotoxicity at 10 µM was determined as 13.2%. For the compound `COc1cc(N2CC[C@@H]3O[C@@H](C(=O)NCCN(C)C)C[C@@H]32)ncn1`, the cytotoxicity at 10 µM is 0.588%. For `CCCN(CCC)S(=O)(=O)N(C)Cc1ccncc1`, the cytotoxicity at 10 µM amounted to 12.2%. Regarding `COc1ncc(C2(O)CCN(Cc3cccs3)CC2)c(OC)n1`, the cytotoxicity at 10 µM was 1.9%. `CCOCC1CN(Cc2ccc(F)cc2)Cc2nn(CC3CC3)cc21` (stereo unspecified): the cytotoxicity at 10 µM is 7.43%. `Cc1ccccc1C1(CNC(=O)c2cccc(S(C)(=O)=O)c2)CC1`: the cytotoxicity at 10 µM is -0.185%. Take `Cc1cc(C)c(CNC(=O)C(C)Oc2cccc(C#N)c2)c(=O)[nH]1` (stereo unspecified): the cytotoxicity at 10 µM is 7.42%. The value for `COCCCN1CCN(CC2CCCO2)CC1` (stereo unspecified) was -13.5%; that for `CCN(C)C(=O)c1ccc(N(C)Cc2cc(-c3cccnc3)no2)nc1` was -7.21%. For `CN1CC(=O)N(c2cccc(F)c2)CC12CCN(Cc1cncn1C)C2` (stereo unspecified), the cytotoxicity at 10 µM was -0.791%.

As for `CN(CCN1CCCCC1)C(=O)c1cc(CN2CCOCC2)on1`, the cytotoxicity at 10 µM was -22.7%. With `CN(CCc1cccs1)C(=O)Nc1cnn(CC2CCCO2)c1` (stereo unspecified), the cytotoxicity at 10 µM was -2.66%. Take `O=C(CCc1nccs1)N1CCN(c2cccnn2)CC1`: the cytotoxicity at 10 µM is -2.84%. On to `O=C(c1nc(N2CCCC2)ncc1Cl)N1CCN(Cc2ccsc2)CC1`, for which the cytotoxicity at 10 µM is -56%. As to `c1cnc(N2CCN(Cc3nnnn3C3CC3)CC2)nc1`, the cytotoxicity at 10 µM is 9.29%. Consider `COc1cc(CNc2cnn(C)c2)cc2c1OCCO2`, for which the cytotoxicity at 10 µM was -10.8%. On to `Cc1cnn(CC2CCCN2CC(=O)N(C)Cc2ccsc2)c1` (stereo unspecified), for which the cytotoxicity at 10 µM worked out at 3.82%.

Regarding `Cc1cc2nc(C(C)C)cc(NCCc3ccncc3)n2n1`, the cytotoxicity at 10 µM was -1.18%.

On to `c1cnc(OCc2nnc3n2CCN(CC2CC2)C3)nc1`, for which the cytotoxicity at 10 µM is -1.93%. Turning to `Cc1nc(-c2nc(C(=O)N3CCOCC3)c3ccccn23)cn1C(C)C`, the cytotoxicity at 10 µM turned out to be 1.53%. As to `C[C@@H]1CN(Cc2cc(C3CCCCC3)no2)CC[C@@]1(O)C1CC1`, the cytotoxicity at 10 µM turned out to be 0.957%.

Regarding `CCC(C)NC(=O)c1ccc(NC(=O)CCc2ccncc2)c(C)c1` (stereo unspecified), the cytotoxicity at 10 µM is 4.31%. In the case of `Cc1cc(-c2nn3c(C(C)C)nnc3s2)on1`, the cytotoxicity at 10 µM was determined as 0.9%.

`N#Cc1cccc(Cl)c1NCCc1n[nH]c(=O)[nH]1`: the cytotoxicity at 10 µM is 60.1%.

On to `c1ccc(-n2ccnc2)c(CNCC2CNc3ccnn3C2)c1` (stereo unspecified), for which the cytotoxicity at 10 µM is -8.11%. As to `O=C(COC1CCCC1)Nc1ncn(CC(=O)N2CCCCCC2)n1`, the cytotoxicity at 10 µM is -8.16%.
